Experimental data published in ChEMBL document CHEMBL1149635, “New chemical tools for investigating human mitotic kinesin Eg5” (Bioorg Med Chem, 2007).
pIC50: −log10 of the molar value. Calls of active or inactive are those of the source. No cut-off for these calls is given here.

What was measured:
HeLa [1] = experiment: Induction of monoastral spindles in HeLa cells at 50 uM after 7 hrs; assay type: functional, Homo sapiens
Outline: (§1)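 Fixed 1% paraformaldehyde-PBS 37 °C 3 min, then methanol −20 °C 5 min; anti-β-tubulin plus FITC secondary, propidium iodide counterstain. Monoastral spindles counted as percentage of mitotic cells; <25% deemed not significant.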

[2] = target: T1, Kinesin-like protein KIF11 (Homo sapiens) (UniProt P52732); experiment: Inhibition of microtubule-stimulated Eg5 ATPase activity expressed in Escherichia coli at 500 uM after 12 hrs; assay type: functional
T1 sequence (whole entry): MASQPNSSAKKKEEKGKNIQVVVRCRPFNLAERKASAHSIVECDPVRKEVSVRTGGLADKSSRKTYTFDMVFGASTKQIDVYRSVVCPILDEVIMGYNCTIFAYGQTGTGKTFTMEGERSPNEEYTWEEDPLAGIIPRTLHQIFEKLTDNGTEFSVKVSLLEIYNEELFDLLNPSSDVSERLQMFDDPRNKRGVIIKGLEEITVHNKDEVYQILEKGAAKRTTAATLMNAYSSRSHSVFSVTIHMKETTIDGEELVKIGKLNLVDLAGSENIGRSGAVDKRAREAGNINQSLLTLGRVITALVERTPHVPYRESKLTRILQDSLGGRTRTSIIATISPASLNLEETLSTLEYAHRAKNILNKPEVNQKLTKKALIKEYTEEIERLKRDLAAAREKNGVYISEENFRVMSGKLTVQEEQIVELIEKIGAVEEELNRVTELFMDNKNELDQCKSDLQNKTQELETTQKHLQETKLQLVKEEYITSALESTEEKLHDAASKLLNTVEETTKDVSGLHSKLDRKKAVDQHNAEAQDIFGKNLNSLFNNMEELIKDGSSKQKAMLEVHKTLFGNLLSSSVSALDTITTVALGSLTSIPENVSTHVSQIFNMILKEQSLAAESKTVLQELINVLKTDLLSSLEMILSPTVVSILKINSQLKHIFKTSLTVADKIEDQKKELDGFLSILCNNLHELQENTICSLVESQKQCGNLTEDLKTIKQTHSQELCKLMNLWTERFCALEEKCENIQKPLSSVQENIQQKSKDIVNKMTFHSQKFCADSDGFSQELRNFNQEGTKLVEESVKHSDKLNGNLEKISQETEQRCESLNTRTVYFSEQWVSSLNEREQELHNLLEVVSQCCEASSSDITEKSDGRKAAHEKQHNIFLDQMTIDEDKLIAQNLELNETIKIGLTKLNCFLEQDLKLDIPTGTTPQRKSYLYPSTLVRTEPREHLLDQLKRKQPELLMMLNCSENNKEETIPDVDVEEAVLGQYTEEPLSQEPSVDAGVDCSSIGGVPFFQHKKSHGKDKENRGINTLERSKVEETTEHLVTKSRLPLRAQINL

[3] = target: T1, Kinesin-like protein KIF11 (Homo sapiens); experiment: Inhibition of Eg5 ATPase activity expressed in Escherichia coli at 500 uM after 12 hrs; assay type: functional
Outline: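 Basal (no microtubules) steady-state ATPase of Eg5 2–386 at 1.0 µM, pyruvate kinase/lactate dehydrogenase-coupled assay, room temperature, duplicate, 2.5% DMSO; top concentration 500 µM. Acetylated analogues alternatively preincubated (2 mM) 12 h at 37 °C in DMEM + 10% FBS before basal ATPase measurement.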

[4] = target: T2, Kinesin-like protein KIF11 (Homo sapiens, UniProt P52732); experiment: Inhibition of Eg5 ATPase activity expressed in Escherichia coli after 12 hrs; assay type: functional
T2 sequence (P52732 whole entry): T1 sequence (whole entry)

HeLa [5] = experiment: Induction of monoastral spindles in HeLa cells at 100 uM after 7 hrs; assay type: functional, Homo sapiens; outline: as §1
[6] = target: T2, Kinesin-like protein KIF11; experiment: Inhibition of microtubule-stimulated Eg5 ATPase activity expressed in Escherichia coli after 12 hrs; assay type: functional
HeLa [7] = experiment: Cell cycle arrest in human HeLa cells assessed as 4N DNA content at 25 uM after 24 hrs; assay type: functional
Outline: (§2)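 HeLa cells exposed 24 h; two-dimensional flow cytometry with MPM-2 antibody (mitosis-specific phosphoepitopes, FITC-conjugated secondary) and propidium iodide for DNA content; 10,000 events per sample, aggregates gated out; 4N population and fraction MPM-2 positive scored.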

[8] = target: T2, Kinesin-like protein KIF11; experiment: Inhibition of Eg5 ATPase activity expressed in Escherichia coli after 12 hrs
HeLa [9] = experiment: Induction of monoastral spindles in HeLa cells after 7 hrs; assay type: functional, cell-based; conditions: Homo sapiens; outline: as §1
HeLa [10] = experiment: Cell cycle arrest in human HeLa cells assessed as 4N DNA content at 100 uM after 24 hrs; assay type: functional; outline: as §2

| SMILES | Activity [2] | Activity [3] | pIC50 [4] | pIC50 [6] | pIC50 [8] | pIC50 (HeLa [9]) | Activity (HeLa [1]) [%] | Activity (HeLa [5]) [%] | Activity (HeLa [1]; Homo sapiens) | Activity (HeLa [7]) [%] | Activity (HeLa [10]) [%] |
| --- | --- | --- | --- | --- | --- | --- | --- | --- | --- | --- | --- |
| CCOC(=O)C1=C(C)NC(=S)NC1c1cc(O)ccc1[N+](=O)[O-] (configuration not stated) | inactive | inactive |  |  |  |  | <25 |  |  |  |  |
| CC1=C(C(=O)OCCOCCO)C(c2cccc(O)c2)NC(=S)N1 (configuration not stated) |  |  | 5.02 | 4.68 |  |  | <25 | 50.5 |  |  |  |
| CC(=O)SCCOCCOC(=O)C1=C(C)NC(=S)NC1c1cccc(O)c1 (configuration not stated) |  |  | 5.35 | 4.94 |  |  | <25 | 32.5 |  |  |  |
| COC(=O)Nc1nc2cc(C(=O)c3cccs3)ccc2[nH]1 [NOCODAZOLE] |  |  |  |  |  |  |  |  |  | 82 |  |
| CCOC(=O)C1=C(C)NC(=[Se])NC1c1cccc(O)c1 (configuration not stated) |  |  | 4.94 | 4.64 |  |  |  | 33.2 |  |  |  |
| CC1=C(C(=O)NCCOCCOCCN=[N+]=[N-])C(c2cccc(O)c2)NC(=S)N1 (configuration not stated) |  |  | 4.41 | 4.16 |  |  | <25 | 14.9 |  |  |  |
| CCNC(=O)C1=C(C)NC(=S)NC1c1cccc(O)c1 (configuration not stated) |  |  | 4.64 | 4.08 |  |  | <25 | 17.8 |  |  |  |
| CCOC(=O)C1=C(C)NC(=S)NC1c1cccc(OC(C)=O)c1 (configuration not stated) | inactive | inactive |  |  | 5.41 | 4.30 | 49.7 | 89.6 |  |  |  |
| CC1=C(C(=O)c2ccco2)C(c2cccc(O)c2)NC(=S)N1 (configuration not stated) |  |  | 5.82 | 5.52 |  | 5.04 | 96.8 |  |  | 72 | 77 |
| CC1=C(C(=O)OCCOCCOC(=O)C2=C(C)NC(=S)NC2c2cccc(O)c2)C(c2cccc(O)c2)NC(=S)N1 (configuration not stated) |  |  | 5.00 | 4.62 |  |  | <25 | 11.4 |  |  |  |
| CCOC(=O)C1=C(C)NC(=S)NC1c1cc(OC(C)=O)ccc1OC(C)=O (configuration not stated) | inactive | inactive |  |  |  |  | 56.2 |  |  |  |  |
| CCOC(=O)C1=C(C)NC(=S)NC1c1cccc(O)c1 (configuration not stated) [MONASTROL] |  |  | 5.21 | 4.91 | 5.21 | 4.29 | 45.5 | 94.4 |  |  | 48 |
| CCOC(=O)C1=C(C)NC(=S)NC1c1ccc(OCCOCCOCCO)c(O)c1 (configuration not stated) | inactive | inactive |  |  |  |  | <25 | 10.3 |  |  |  |

Second part, led by results:

| Activity [2] | Activity [3] | pIC50 [4] | pIC50 [6] | pIC50 [8] | pIC50 (HeLa [9]) | SMILES | Activity (HeLa [1]) [%] | Activity (HeLa [5]) [%] | Activity (HeLa [1]; Homo sapiens) | Activity (HeLa [7]) [%] | Activity (HeLa [10]) [%] |
| --- | --- | --- | --- | --- | --- | --- | --- | --- | --- | --- | --- |
|  |  | 5.40 | 5.26 |  |  | CC1=C(C(=O)OCCOCCS)C(c2cccc(O)c2)NC(=S)N1 (configuration not stated) | <25 | 15.2 |  |  |  |
|  |  | 4.64 | 4.20 |  |  | CC1=C(C(=O)OCCOCCOCCOCCO)C(c2cccc(O)c2)NC(=S)N1 (configuration not stated) | <25 | 16.8 |  |  |  |
| inactive | inactive |  |  |  |  | CCOC(=O)C1=C(C)NC(=S)NC1c1cc(O)ccc1O (configuration not stated) |  |  | Active |  |  |
| inactive | inactive |  |  | 5.42 |  | CCOC(=O)C1=C(C)NC(=S)N(C(C)=O)C1c1cccc(O)c1 (configuration not stated) | 36.9 |  |  |  |  |
| inactive | inactive |  |  |  |  | CCOC(=O)C1=C(C)N=C(SCc2ccccc2)NC1c1cccc(O)c1 (configuration not stated) | <25 | <25 |  |  |  |
|  |  | 4.49 | 4.14 |  |  | CC1=C(C(=O)O)C(c2cccc(O)c2)NC(=S)N1 (configuration not stated) | <25 | 15.5 |  |  |  |
| inactive | inactive |  |  | 5.30 | 4.20 | CCOC(=O)C1=C(C)NC(=S)N(C(C)=O)C1c1cccc(OC(C)=O)c1 (configuration not stated) | 39.3 | 83.5 |  |  |  |
| inactive | inactive |  |  |  |  | CCOC(=O)C1=C(C)NC(SCC)=NC1c1cccc(O)c1 (configuration not stated) | <25 | <25 |  |  |  |
|  |  | 4.66 | 4.74 |  |  | CC1=C(C(=O)NCCOCCOCCN)C(c2cccc(O)c2)NC(=S)N1 (configuration not stated) | <25 | 15.8 |  |  |  |
| inactive | inactive |  |  |  |  | CCOC(=O)C1=C(C)N(CCOCCOCCO)C(=S)NC1c1cccc(O)c1 (configuration not stated) | <25 | 13.6 |  |  |  |
| inactive | inactive |  |  |  |  | CCOC(=O)C1=C(C)NC(=S)NC1c1ccc(O)c(O)c1 (configuration not stated) | <25 |  |  |  |  |
